Assay results as given in ChEMBL document CHEMBL4689842, “EUbOPEN Chemogenomics Library wave 1” (2021).

Tested on: HEK-293T
Test: Multiplex assay against HEK293T;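 on Population Tubulin-Different-Phenotype (%): share of the cells with healthy nuclei that show this phenotype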
Assay type: toxicity, cell-based
Details: human
Summary of the method: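 Live cells were stained at seeding with Hoechst33342, BioTracker Green Microtubule Cytoskeleton Dye, MitoTracker Red and Annexin V Alexa Fluor 680. Following compound addition, they were imaged on a CQ1 microscope at 37°C and 5% CO2 and gated by CellPathfinder machine learning into Hoechst high-intensity objects or normal cells, with normal cells split into healthy, pyknosed or fragmented nuclei and pyknosed cells into mitotic or apoptotic. Tubulin, mitochondrial-mass and membrane-permeability phenotypes are per cents of healthy-nucleus cells.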

[1] = 12 h, 1 µM, compound concentration 1 uM, replicate 1
[2] = 12 h, 1 µM, compound concentration 1 uM, replicate 2
[3] = 12 h, 10 µM, compound concentration 10 uM, replicate 1
[4] = 12 h, 10 µM, compound concentration 10 uM, replicate 2
[5] = 24 h, 1 µM, compound concentration 1 uM, replicate 1
[6] = 24 h, 1 µM, compound concentration 1 uM, replicate 2
[7] = 24 h, 10 µM, compound concentration 10 uM, replicate 1
[8] = 24 h, 10 µM, compound concentration 10 uM, replicate 2
[9] = 48 h, 1 µM, compound concentration 1 uM, replicate 1
[10] = 48 h, 1 µM, compound concentration 1 uM, replicate 2
[11] = 48 h, 10 µM, compound concentration 10 uM, replicate 1
[12] = 48 h, 10 µM, compound concentration 10 uM, replicate 2

Cc1csc2c(N[C@@H](C)CN3CCN(S(=O)(=O)c4ccc(Cl)c(Cl)c4)CC3)ncnc12
Population Apoptotic (%) [1]: 58% | Population Fragmented Nuclei (%) [1]: 12% | Population Healthy Nuclei (%) [1]: 16% | Population Hoechst High Intensity Objects (%) [1]: 19% | Population Membrane Permeable-Phenotype (%) [1]: 6% | Population Mitochondria Different-Phenotype (%) [1]: 96% | Population Mitotic Cells (%) [1]: 41% | Population Normal (%) [1]: 80% | Population Pyknosed Nuclei (%) [1]: 71% | Population Tubulin-Different-Phenotype (%) [1]: 93% | Total Cell Count [1]: 223 | Population Apoptotic (%) [2]: 27% | Population Fragmented Nuclei (%) [2]: 5% | Population Healthy Nuclei (%) [2]: 29% | Population Hoechst High Intensity Objects (%) [2]: 13% | Population Membrane Permeable-Phenotype (%) [2]: 14% | Population Mitochondria Different-Phenotype (%) [2]: 47% | Population Mitotic Cells (%) [2]: 72% | Population Normal (%) [2]: 86% | Population Pyknosed Nuclei (%) [2]: 64% | Population Tubulin-Different-Phenotype (%) [2]: 64% | Total Cell Count [2]: 135 | Population Apoptotic (%) [3]: 79% | Population Fragmented Nuclei (%) [3]: 9% | Population Healthy Nuclei (%) [3]: 5% | Population Hoechst High Intensity Objects (%) [3]: 11% | Population Membrane Permeable-Phenotype (%) [3]: 20% | Population Mitochondria Different-Phenotype (%) [3]: 90% | Population Mitotic Cells (%) [3]: 20% | Population Normal (%) [3]: 88% | Population Pyknosed Nuclei (%) [3]: 84% | Population Tubulin-Different-Phenotype (%) [3]: 80% | Total Cell Count [3]: 197 | Population Apoptotic (%) [4]: 80% | Population Fragmented Nuclei (%) [4]: 5% | Population Healthy Nuclei (%) [4]: 11% | Population Hoechst High Intensity Objects (%) [4]: 8% | Population Membrane Permeable-Phenotype (%) [4]: 9% | Population Mitotic Cells (%) [4]: 19% | Population Normal (%) [4]: 91% | Population Pyknosed Nuclei (%) [4]: 83% | Population Tubulin-Different-Phenotype (%) [4]: 68% | Total Cell Count [4]: 206 | Population Apoptotic (%) [5]: 57% | Population Fragmented Nuclei (%) [5]: 16% | Population Healthy Nuclei (%) [5]: 21% | Population Hoechst High Intensity Objects (%) [5]: 18% | Population Membrane Permeable-Phenotype (%) [5]: 4% | Population Mitochondria Different-Phenotype (%) [5]: 93% | Population Mitotic Cells (%) [5]: 42% | Population Normal (%) [5]: 81% | Population Pyknosed Nuclei (%) [5]: 62% | Population Tubulin-Different-Phenotype (%) [5]: 90% | Total Cell Count [5]: 244 | Population Apoptotic (%) [6]: 35% | Population Fragmented Nuclei (%) [6]: 10% | Population Healthy Nuclei (%) [6]: 28% | Population Hoechst High Intensity Objects (%) [6]: 7% | Population Membrane Permeable-Phenotype (%) [6]: 8% | Population Mitochondria Different-Phenotype (%) [6]: 44% | Population Mitotic Cells (%) [6]: 64% | Population Normal (%) [6]: 92% | Population Pyknosed Nuclei (%) [6]: 61% | Population Tubulin-Different-Phenotype (%) [6]: 88% | Total Cell Count [6]: 131 | Population Apoptotic (%) [7]: 85% | Population Fragmented Nuclei (%) [7]: 12% | Population Healthy Nuclei (%) [7]: 6% | Population Hoechst High Intensity Objects (%) [7]: 16% | Population Membrane Permeable-Phenotype (%) [7]: 27% | Population Mitochondria Different-Phenotype (%) [7]: 90% | Population Mitotic Cells (%) [7]: 14% | Population Normal (%) [7]: 83% | Population Pyknosed Nuclei (%) [7]: 80% | Population Tubulin-Different-Phenotype (%) [7]: 63% | Total Cell Count [7]: 208 | Population Apoptotic (%) [8]: 88% | Population Fragmented Nuclei (%) [8]: 5% | Population Healthy Nuclei (%) [8]: 7% | Population Hoechst High Intensity Objects (%) [8]: 9% | Population Membrane Permeable-Phenotype (%) [8]: 0% | Population Mitochondria Different-Phenotype (%) [8]: 85% | Population Mitotic Cells (%) [8]: 11% | Population Normal (%) [8]: 91% | Population Pyknosed Nuclei (%) [8]: 86% | Population Tubulin-Different-Phenotype (%) [8]: 71% | Total Cell Count [8]: 200 | Population Apoptotic (%) [9]: 59% | Population Fragmented Nuclei (%) [9]: 16% | Population Healthy Nuclei (%) [9]: 38% | Population Hoechst High Intensity Objects (%) [9]: 17% | Population Membrane Permeable-Phenotype (%) [9]: 5% | Population Mitochondria Different-Phenotype (%) [9]: 80% | Population Mitotic Cells (%) [9]: 40% | Population Normal (%) [9]: 82% | Population Pyknosed Nuclei (%) [9]: 45% | Population Tubulin-Different-Phenotype (%) [9]: 85% | Total Cell Count [9]: 240 | Population Apoptotic (%) [10]: 29% | Population Fragmented Nuclei (%) [10]: 10% | Population Healthy Nuclei (%) [10]: 47% | Population Hoechst High Intensity Objects (%) [10]: 8% | Population Membrane Permeable-Phenotype (%) [10]: 17% | Population Mitochondria Different-Phenotype (%) [10]: 44% | Population Mitotic Cells (%) [10]: 70% | Population Normal (%) [10]: 91% | Population Pyknosed Nuclei (%) [10]: 42% | Population Tubulin-Different-Phenotype (%) [10]: 89% | Total Cell Count [10]: 159 | Population Apoptotic (%) [11]: 47% | Population Fragmented Nuclei (%) [11]: 23% | Population Healthy Nuclei (%) [11]: 4% | Population Hoechst High Intensity Objects (%) [11]: 17% | Population Membrane Permeable-Phenotype (%) [11]: 25% | Population Mitochondria Different-Phenotype (%) [11]: 62% | Population Mitotic Cells (%) [11]: 52% | Population Normal (%) [11]: 82% | Population Pyknosed Nuclei (%) [11]: 72% | Population Tubulin-Different-Phenotype (%) [11]: 87% | Total Cell Count [11]: 229 | Population Apoptotic (%) [12]: 74% | Population Fragmented Nuclei (%) [12]: 4% | Population Healthy Nuclei (%) [12]: 21% | Population Hoechst High Intensity Objects (%) [12]: 13% | Population Membrane Permeable-Phenotype (%) [12]: 8% | Population Mitochondria Different-Phenotype (%) [12]: 78% | Population Mitotic Cells (%) [12]: 25% | Population Normal (%) [12]: 86% | Population Pyknosed Nuclei (%) [12]: 73% | Population Tubulin-Different-Phenotype (%) [12]: 67% | Total Cell Count [12]: 199
